The list is not random: actives were taken first. Their share in the collection is about 4.1%.
APP 5'UTR act: activates APP 5'UTR luciferase reporter; SH-SY5Y APP 5'UTR luciferase reporter, luminescence; zero percent = DMSO vehicle wells; activation, % at 2 µM; actives 1% (n = 190,000); AID 1276;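 active means activation above a set limit, based on mean plus 3 SD of controls, cut at about 140% in these data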
FLuc stim CS: affects firefly luciferase, flagging false hits in luciferase stimulation screens; P08659; ATPlite luciferase biochemical, luminescence, 10 min; 0 = ATP-free wells, 1 = DMSO control; activation factor at 10 µM; 200,000 tested, under 10 active; AID 1027;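 active means luciferase activation factor, scaled between plate controls, of at least 2 with compound at 10 µM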
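assay system = Luciferase/luciferin detection reagent, cell-free biochemical luciferase assay | also added = ATP substrate | times = 10 min post-reagent at room temperature | measured by = luminescence from luciferase reaction | measure = luciferase activation, seen as luminescence increase over controls | benchmarks = low control with PBS replacing ATP, high control enzyme plus ATP without compound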
STAT1 act: STAT1 signaling activation; NIH 3T3 STAT1-luciferase reporter, IFN-gamma, luminescence; 100% = IFN-gamma alone, no compound; activation (% of control), % at 5.5 µM; actives 2.6% (n = 200,000); AID 932;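 active means activation above the screen-wide mean activation plus 3 SD, cut at about 130% in these data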
FLuc inhib CS: Photinus pyralis luciferase inhibition counter-screen | P08659 | ATPLite firefly luciferase biochemical luminescence, 10 min | inhibition, % at 10 µM | actives 1.5% (n = 200,000) | AID 1006;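 active means inhibition above about 50% when tested at 10 µM, limit read from the data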
NF-kB neuron act: compounds increasing NF-kB expression in human neuronal cells | NF-kB reporter expression; active compounds read high | AID 1239 | fold change at 12.5 µM | actives 1.6% (n = 190,000); in the data active means fold change above about 3.3
Each line names hits and unclear results; the compound was inactive in the other large screens.

O=C1c2ccccc2C(=O)C1c1nccc2ccccc12	FLuc inhib CS 89.9, NF-kB neuron act 3.56
CCOc1ccc(NC(C(=O)Nc2cccc(C(C)=O)c2)c2ccccc2)cc1 (stereo not drawn)	none
CN(CCCNC(=O)CSc1cc(=O)n(C)c2ccc(Cl)cc12)Cc1ccccc1	none
CC1(C)SC2[C@H](NC(=O)C(NC(=O)N3CCNC3=O)c3ccccc3)C(=O)N2C1C(=O)O (stereo partly drawn)	none
NC(=O)Cn1nnc(-c2ccccc2NC(=O)c2cnccn2)n1	none
Cc1cc(C)c2c(N)c3ccccc3nc2n1	STAT1 act 132.3
CC(C)CCn1c(=O)c2ccccc2n2c(CCl)nnc12	none
Oc1ccccc1C1Nc2cccc3cccc(c23)N1	FLuc inhib CS 64.3
COc1ccc(C(=O)Nc2ccc(C)cn2)c(OC)c1	FLuc inhib CS 94.9
O=C(Nc1ccc(Cl)cn1)c1ccc(-c2cc(Cl)ccc2Cl)o1	none
NC(=O)C(=O)N/N=C/c1c(F)c(F)c(F)c(F)c1F	none
C=CCNC(=O)/C(C#N)=C/c1ccc2c(c1)OCCO2	FLuc inhib CS 50
O=C(Nc1ccc(Cl)cc1)Nc1cccc(C(=O)O)c1	FLuc inhib CS 76
Cc1nn(-c2ccccc2)c(Cl)c1/C=N/NC(=O)c1ccco1	STAT1 act 141, FLuc inhib CS 58
Cc1nc2ccc(NC(=O)Cc3cccc(F)c3)cc2s1	none
O=c1[nH]c(CSc2ccccn2)nc2c1cnn2-c1ccccc1	none
CC12C=CC3(O1)C(C(=O)N(c1ccccc1)C3C(=O)NC1CCCC1)C2C(N)=O (stereo not drawn)	none
O=C1c2ccccc2C(=O)c2cc(NC(=O)C3CC3)ccc21	APP 5'UTR act 139.4, STAT1 act 130.3, NF-kB neuron act 4.52
C/C(=N\OC(=O)NC(C)C)c1sc(-c2ccccc2)nc1C	none
CC1=CC(=C2C(=O)c3ccccc3C2=O)C=C(C)N1C	STAT1 act 135
Cc1ccc(-c2cn(-c3ccccc3)c(SCC(=O)NC3CCS(=O)(=O)C3)n2)cc1C (stereo not drawn)	STAT1 act 136
Cc1ccc(-c2noc(CCC(=O)NCC3CCCO3)n2)cc1 (stereo not drawn)	none
CCN(CC)c1ccc(NC(=O)c2ccco2)cc1	APP 5'UTR act 163.8, FLuc inhib CS 83.2, NF-kB neuron act 5.25
CC(On1c(-c2ccccc2)nc2ccc(Cl)cc21)C(=O)O (stereo not drawn)	none
CC(=O)c1c(C)[nH]c(C(=O)NCCC2=CCCCC2)c1C	STAT1 act 134, NF-kB neuron act 3.5
COc1ccc(C(=O)Nc2cc(OC)nc(OC)n2)cc1	APP 5'UTR act 140, STAT1 act 138, FLuc inhib CS 76, NF-kB neuron act 7.2
CCOc1ccc(NC(=O)Nc2cc(OCC(F)(F)F)cc(OCC(F)(F)F)c2)cc1	none
O=C1/C(=C\c2cccnc2)Sc2ccccc21	FLuc inhib CS 60
O=C(Nc1ccc(Cl)cn1)c1ccc([N+](=O)[O-])o1	NF-kB neuron act 5.9
CC(C)Sc1nc2sc(-c3ccccc3)cc2c(=O)n1N	none
COc1nc(-c2ccccc2)nc(C)c1CC(=O)O	none
O=C(CSc1nnc(NC(=O)CN2CCOCC2)s1)Nc1ccccc1	none
COc1ccc(CNC(=O)c2ccc(C(C)(C)C)cc2)cc1	STAT1 act 138
Cc1ccc2nc(=O)c(NNc3ccccc3)cnc2c1	STAT1 act 139.4
O=C(/C=C/c1ccc2c(c1)OCO2)Nc1c(C(=O)O)[nH]c2ccccc12	FLuc inhib CS 91.4
c1ccc(-c2nccc(-c3ccc4c(c3)OCO4)n2)cc1	STAT1 act 134.5
COc1cccc(NC(=O)Nc2cc(C(=O)O)ccc2C)c1	none
CCCCn1nc(C(=O)Oc2ccc3c(C)cc(=O)oc3c2)c2ccccc2c1=O	none
Cc1ccc2oc(-c3ccco3)cc(=O)c2c1	STAT1 act 137.7
CCOC(=O)c1[nH]c2c(c1C)C(=O)CC(c1ccco1)C2 (stereo not drawn)	NF-kB neuron act 6.4
Cn1cccc1C(=O)OCc1cc(Cl)cc2c1OCOC2	STAT1 act 145
COc1ccc(Oc2ccc(/C=C/C(=O)c3cccc(OC)c3)cc2[N+](=O)[O-])cc1	none
CCCCSc1nnc(-c2ccccc2)c2ccccc12	none
O=C(Nc1ccc(CN2CCCCC2)cc1)Nc1ccccc1Cl	none

Bioassay records as filed in PubChem.
